This is a sample that favours compounds with a hit; in the whole collection about 2.5% have one here.
NPY2 pot ag: potentiates or activates human NPY-Y2 receptor. AID 1359. P49146. 220,000 compounds, 0.45% hits. cells expressing NPY-Y2, potentiator/agonist read-out. activation, % at 3.6 µM; in the data active = activation above about 27%;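 note: cells stimulated with NPY near EC25 plus isoproterenol at EC100; 0% = vehicle plus submaximal agonist and 100% = vehicle plus saturating agonist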
Ins promoter up: MIN6 insulin promoter up-regulation; z-score at 5 µM; MIN6 insulin promoter-GFP reporter, high-content imaging; hits give high values; 190,000 compounds, 0.3% hits;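 active = z-score above 3 at 5 µM with at least 500 cells counted in the well; inconclusive = wells under 500 cells, flagged as cytotoxic or low count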
NPY-Y2 antag: NPY-Y2 (human) receptor antagonism; NPY-Y2 expressing cells, antagonist mode; inhibition, % at 2.7 µM; 140,000 compounds, 0.99% hits;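 note: 0% = vehicle with agonist challenge and 100% = reference antagonist with challenge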
NPY1 pot ag: potentiates or activates human NPY-Y1 receptor; 220,000 compounds, 0.37% hits; P25929; AID 1304; activation, % at 3.6 µM; NPY-Y1 expressing cells, potentiator/agonist activation; in the data active = activation above about 33%, passing the limit was not always enough;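 note: cells stimulated with NPY at EC10 then isoproterenol at EC100; 0% = low agonist plus stimulus and 100% = saturating agonist plus stimulus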
Target sequence (P25929 whole entry, looked up): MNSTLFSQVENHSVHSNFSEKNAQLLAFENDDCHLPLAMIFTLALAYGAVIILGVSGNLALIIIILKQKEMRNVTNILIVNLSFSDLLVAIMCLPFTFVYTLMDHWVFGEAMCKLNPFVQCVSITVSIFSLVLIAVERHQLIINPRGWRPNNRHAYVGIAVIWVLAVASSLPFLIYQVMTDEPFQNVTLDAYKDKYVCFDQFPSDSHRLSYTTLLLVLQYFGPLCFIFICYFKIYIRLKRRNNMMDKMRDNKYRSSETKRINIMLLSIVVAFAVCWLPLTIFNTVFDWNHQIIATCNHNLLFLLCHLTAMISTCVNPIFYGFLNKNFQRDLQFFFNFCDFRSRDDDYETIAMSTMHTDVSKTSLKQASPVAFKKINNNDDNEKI
Insulin prom inh: TRM-6 insulin promoter activity inhibition. TRM-6 cells, insulin promoter-eGFP reporter, imaging; reporter expression induced with tamoxifen. inhibition, % at 2 µM. 130,000 compounds, 0.9% hits. AID 1273;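 active = inhibition above the mean plus 3 SD, with well images judged a real hit on visual review, cut at about 60% in these data, passing the limit was not always enough; inconclusive = inhibition over the cutoff but images rejected on review; inactive = inhibition not above the cutoff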
NPY-Y1 antag: NPY-Y1 (human) receptor antagonism; P25929; HEK293-CNG Y1 cells, membrane potential fluorescence; NPY at EC95, then isoproterenol; inhibition, % at 3.6 µM; 200,000 compounds, 1% hits; AID 1040;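 active = inhibition above the campaign mean inhibition of all tested compounds plus 3 SD, cut at about 20% in these data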;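 note: 0% = DMSO wells given NPY plus isoproterenol and 100% = isoproterenol alone without NPY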
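Test system – HEK293 Y1/CNG channel cell line · Also added – NPY agonist 25 nM, then isoproterenol 1 µM plus Ro 20-1724 25 µM · Compound dosing – one concentration, 3.6 µM, in 0.4% DMSO · Schedule – compound incubation 1 h at room temperature, readout 45 min post-stimulation · Technique – fluorescence, membrane potential probe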
NPY-Y1 ant conf: confirmation of human neuropeptide Y receptor Y1 antagonists. shares compounds with NPY-Y1 antag. HEK293-CNG NPY-Y1, membrane potential fluorescence, cAMP; NPY challenge against isoproterenol-raised cAMP. inhibition, % at 3.6 µM. 1,200 compounds, 21% hits; in the data active = inhibition above about 20%;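 note: 0% = vehicle with agonist plus stimulus and 100% = stimulus alone without agonist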
NPY-Y2 antag ct: antagonizes human NPY-Y2, counter-screen to NPY-Y1 antagonists; shares compounds with NPY-Y1 antag; HEK293 NPY-Y2 CNG membrane potential fluorescence, antagonism; cells given NPY, then isoproterenol; inhibition, % at 3.6 µM; 1,200 compounds, 28% hits;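 note: 0% = DMSO with agonist challenge and 100% = reference antagonist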
The depositor's hits bear a star; ? = inconclusive; · = not tested or not shown. Cut-off read from the data, not from the text of the source, unless noted: active = inhibition above about 17%; inactive = the rest.

SMILES	NPY2 pot ag	Ins promoter up	NPY-Y2 antag	NPY1 pot ag	Insulin prom inh	NPY-Y1 antag	NPY-Y1 ant conf	NPY-Y2 antag ct
CCOC(=O)c1c(NC(=O)CN2CCN(C)CC2)sc(C(=O)Nc2ccccc2)c1C	-23	-0.89	·	-43	-35	27*	14	13
COc1cc(C2C(C#N)=C(N)Oc3cc4c(cc32)OCO4)cc(OC)c1OC (configuration not stated)	-26	·	·	-1	-121	22*	5	13
CCOc1ccc2nc(COC(=O)c3cccc([N+](=O)[O-])c3)c(C(C)=O)[n+]([O-])c2c1	6	-0.34	·	1	·	·	·	·
CC(C)c1ccc(S(=O)(=O)c2n[nH]n3c2nc(=O)c2ccccc23)cc1	0	·	13	-11	71	4	·	·
C=CCSc1ncc(C#N)c(N)n1	-1	·	1	11	-8	1	·	·
Cc1cc([N+](=O)[O-])c(NCCCCCCO)c([N+](=O)[O-])c1	1	·	5	0	52	1	·	·
O=C(CNC(=O)c1cccc(OC(F)F)c1)OCc1cc(=O)n2cc(Br)ccc2n1	4	1.8	0	-18	·	-2	·	·
CCOC(=O)c1c(NC(=O)CSc2nnc(C)s2)sc2c1CCC(CC)C2 (configuration not stated)	-23	·	10	-58	-3	34*	15	18*
COC(=O)c1cc([N+](=O)[O-])c(-n2cncn2)c([N+](=O)[O-])c1	-8	0	·	1	·	28*	-3	-4
C/C(=N\Nc1ccc(C#N)cc1[N+](=O)[O-])c1ccc(O)cc1	28	0.35	·	37	·	·	·	·
COC(=O)c1ccc(CN2CCC(CO)(Cc3ccccc3Cl)CC2)cc1	5	0.12	·	2	-13	13	·	·
COc1ccc(C(=O)n2c(C)c(CCO)c(=O)n2C)cc1	4	-1.1	·	-4	·	-4	·	·
O=[N+]([O-])c1ccc(O)c(/C=N/NC2=NS(=O)(=O)c3ccccc32)c1	-13	0.79	·	-10	-67	35*	0	2
CCOC(=O)Cn1c(-c2ccccc2)nc2ccccc2c1=O	-9	-0.01	6	5	·	5	·	·
Cc1ccc(-c2nc3ncccn3c2Nc2ccc3c(c2)OCCO3)cc1	7	-1.8	9	-57	-19	12	·	·
Cc1c([N+](=O)[O-])c(C(=O)N2CCCC2)nn1C	-3	0.54	0	16	0	5	·	·
O=c1c2ccccc2nc(-c2ccc(Br)cc2)n1Cc1ccccc1	-33	·	5	-86	-110	24*	21*	32*
Cc1ccc(OCC(O)Cn2c(=N)n(CCN3CCOCC3)c3ccccc32)cc1 (configuration not stated)	-1	-0.76	5	3	-36	17	·	·
O=S(=O)(CC(CN1CCCC1)N1CCCC1)c1ccc2ccccc2c1 (configuration not stated)	-25	0.68	4	3	43	11	·	·
CC1Cc2ccccc2N1C(=O)c1cc2sccc2n1Cc1ccc(F)cc1 (configuration not stated)	-12	-2.5	11	-39	-2	20*	8	15
Cc1ccc(-n2cc(CNCCc3cscn3)c(-c3ccc(F)cc3)n2)cc1	-28	-0.2	·	-22	-50	7	·	·
NCCOc1ccc(C23CC4CC(CC(C4)C2)C3)cc1	-14	-0.06	·	-34	·	22*	21*	35*
CC(C)CCN1CCN(Cc2cnc(-c3ccccc3)s2)CC1CCO (configuration not stated)	-17	·	·	-13	·	6	·	·
Brc1ccc(-c2csc(/N=C/N3CCCC3)n2)cc1	-27	-0.66	·	-11	·	32*	31*	13
O=C(COC(=O)/C=C/c1ccccc1)Nc1ccccc1Br	-10	-0.18	12	-30	·	4	·	·
SMILES	NPY2 pot ag	Ins promoter up	NPY-Y2 antag	NPY1 pot ag	Insulin prom inh	NPY-Y1 antag	NPY-Y1 ant conf	NPY-Y2 antag ct
CCc1nccn1S(=O)(=O)c1ccc2ccc(C)cc2c1	-43	0.36	15	-36	-4	34*	16	15
Cc1ccc(-c2cc(C(F)(F)F)n3ncc(C(=O)O)c3n2)cc1	-10	0.78	2	-2	-14	21*	2	3
O=C(Nc1cccc(-c2nc3ncccc3o2)c1)c1cc2ccccc2o1	-9	-0.39	9	-10	·	5	·	·
CC(=O)c1c(C)[nH]c(C(=O)N2CCc3ccccc32)c1C	8	0.77	1	14	21	-3	·	·
CCOC(=O)c1cc2ccccc2n1CCN(CC)CC	-28	-0.11	12	-25	-78	25*	5	16
Cc1cc(C)n2ncc(C(=O)NC3CCCCC3)c2n1	3	-0.31	·	9	-5	3	·	·
COc1ccccc1CNC(=O)c1cc2c(=O)[nH]c3ccccc3c2n1C	8	·	·	-4	·	-3	·	·
CC(=O)c1cccc(NC(=O)CN2C(=O)C3C4C=CC(C4)C3C2=O)c1 (configuration not stated)	-12	1.5	3	-24	13	3	·	·
CC(NC(=O)c1cc(COc2c(F)cccc2F)on1)c1cnn(-c2ccccc2)c1 (configuration not stated)	-15	·	·	-36	20	22*	6	8
C=CCn1c(COc2ccc(Cl)cc2)nnc1SCC(=O)N/N=C/c1ccccc1	3	·	-1	20	-36	3	·	·
CCC(C)(C)n1nnnc1CN(Cc1ccc(Cl)cc1)Cc1ccco1	-23	-1.4	17	-37	·	24*	17	14
COC(=O)CNC(=O)C12CC3CC(C1)CC(c1ccc(C)cc1)(C3)C2	-10	0.23	·	6	·	6	·	·
Cc1ccc2nc(SCC3CCCCO3)[nH]c2c1 (configuration not stated)	-6	0.3	·	15	·	·	·	·
CN(CCC#N)C(=S)NC(=O)c1ccc(S(=O)(=O)N2CCOCC2)cc1	4	-0.01	·	10	57	46*	0	0
C#CCn1c(=NC(=O)CN2C(=O)CCC2=O)sc2cccc(OC)c21	-13	-0.66	·	5	·	·	·	·
OCCNCc1cc(Br)ccc1OCc1ccc(Cl)cc1	-5	-0.3	12	-8	6	24*	8	13
CCCCCCC(=O)Nc1nc(C)c(-c2csc(Nc3ccccc3OC)n2)s1	3	-2.2	12	5	20	32*	10	6
N=C1C(c2nc3ccccc3s2)=C(O)CN1NC(=O)c1c[nH]c2ccccc12	16	0.4	·	18	6	28*	26*	28*
COc1ccc(F)cc1C(=O)C1CCCN(Cc2cccn2-c2ccccn2)C1 (configuration not stated)	-27	-0.89	·	-29	·	35*	23*	20*
COc1ccc2oc(C(=O)OC/C(O)=C(\C#N)c3nc4ccccc4[nH]3)c(C)c2c1	-15	0.2	·	-31	·	·	·	·
